High-throughput results as filed in PubChem.
Only a sample is shown.
Apaf-1 act: activators of human Apaf-1 apoptosome | 0.31% of 330,000 active | Apaf-1 apoptosome caspase-3 activation, DEVD-Rh110 fluorescence; hits give low values | O14727 | activity change, negative = activation, % at 20 µM;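 active means activity change at or below -40% at 20 µM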
Target sequence (O14727 whole entry, looked up): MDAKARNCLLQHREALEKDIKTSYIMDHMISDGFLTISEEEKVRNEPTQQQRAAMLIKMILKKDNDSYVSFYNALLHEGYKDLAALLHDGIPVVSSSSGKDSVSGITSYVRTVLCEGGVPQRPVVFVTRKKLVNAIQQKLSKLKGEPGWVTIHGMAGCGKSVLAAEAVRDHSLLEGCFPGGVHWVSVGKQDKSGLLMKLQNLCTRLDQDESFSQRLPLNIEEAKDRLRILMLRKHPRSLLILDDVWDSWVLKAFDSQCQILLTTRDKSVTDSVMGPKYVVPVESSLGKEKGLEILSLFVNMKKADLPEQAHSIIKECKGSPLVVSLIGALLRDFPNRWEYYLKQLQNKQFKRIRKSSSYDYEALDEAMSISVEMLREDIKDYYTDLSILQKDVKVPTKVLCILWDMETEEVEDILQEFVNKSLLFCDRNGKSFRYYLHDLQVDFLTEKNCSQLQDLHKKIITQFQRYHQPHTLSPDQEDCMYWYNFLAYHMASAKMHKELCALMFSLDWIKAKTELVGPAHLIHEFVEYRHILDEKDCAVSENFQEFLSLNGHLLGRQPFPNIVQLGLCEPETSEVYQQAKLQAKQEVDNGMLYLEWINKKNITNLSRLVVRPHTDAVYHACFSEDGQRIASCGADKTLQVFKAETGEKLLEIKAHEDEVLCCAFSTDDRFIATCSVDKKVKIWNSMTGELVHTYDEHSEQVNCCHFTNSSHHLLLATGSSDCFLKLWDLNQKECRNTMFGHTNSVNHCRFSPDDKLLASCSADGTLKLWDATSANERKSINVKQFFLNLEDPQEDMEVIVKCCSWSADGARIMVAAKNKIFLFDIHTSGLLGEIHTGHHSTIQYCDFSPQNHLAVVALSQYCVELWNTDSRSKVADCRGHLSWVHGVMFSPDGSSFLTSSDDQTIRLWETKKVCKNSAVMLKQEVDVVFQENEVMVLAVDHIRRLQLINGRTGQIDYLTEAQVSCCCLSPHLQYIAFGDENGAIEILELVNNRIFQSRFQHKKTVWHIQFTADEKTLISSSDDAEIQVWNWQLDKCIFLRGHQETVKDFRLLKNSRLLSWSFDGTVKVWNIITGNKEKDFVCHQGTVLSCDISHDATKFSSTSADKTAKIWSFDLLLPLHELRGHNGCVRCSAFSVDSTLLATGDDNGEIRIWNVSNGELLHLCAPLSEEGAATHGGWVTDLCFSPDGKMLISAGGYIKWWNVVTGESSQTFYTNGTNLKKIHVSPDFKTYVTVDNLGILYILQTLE
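Assay system – biochemical Apaf-1 apoptosome reconstitution · Medium – 20 mM HEPES buffer, pH 7.5, containing CHAPS and BSA · Incubation – 30 min preincubation, 50 min reaction, room temperature · Measured by – Caspase-3-released Rh110 fluorescence, 540 nm emission, 480 nm excitation · Read-out – Caspase-3 cleavage activity downstream of Apaf-1 activation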
Rh110 act interf: Rh110 signal interference in Apaf-1 activator counter-screen. 980 tested, under 10 active. shares compounds with Apaf-1 act. AID 504616. Rh110 fluorescence interference, quenched caspase reaction, Ex480/Em540. fluorescence interference (activity change), % at 20 µM, hits read low;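 active means mean activity change at or below -40% when tested at 20 µM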
Apaf-1 act conf: confirmation of human Apaf-1 activators. shares compounds with Apaf-1 act. reconstituted apoptosome caspase-3 activity, DEVD-Rh110 fluorescence; hits give low values. activity change, negative = activation, % at 20 µM. 5% of 980 active;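 active means mean activity change at or below -40%, meaning activation of 40% or more, at 20 µM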
Apaf1 act interf: shows fluorescence interference in the Apaf-1 activator assay format; AID 588592; 55 tested, under 10 active; EC50, µM; fluorescence interference counterscreen; shares compounds with Apaf-1 act; call rule not given here
Starred values were filed as active, the others as inactive; x = no result given.

SMILES	Apaf-1 act	Rh110 act interf	Apaf-1 act conf	others
Cn1c(SCC(=O)NNC(=O)c2ccccc2)nnc1C(F)(F)F	-97*	-2	8
CCCCCC(=O)Nc1ccc(N2CCN(S(C)(=O)=O)CC2)cc1	-523*	6	12
CCCCC(CCC(=O)Nc1cc([N+](=O)[O-])ccc1O)C(=O)O (stereo not drawn)	-227*	11	20
COc1cc(NCc2ccccc2)c2ncn(Cc3ccccc3)c2c1	50	x	x
CC(C)C(C(=O)O)N1C(=O)/C(=C/C=C/c2ccco2)SC1=S (stereo not drawn)	46	x	x
Cc1cccc(-c2nnc3sc(-c4ccccc4C)nn23)c1	-49*	6	26
O=C1/C(=C/Nc2ccc3c(c2)OCO3)CCc2ccccc21	45	x	x
CCNc1ccccc1CP(=O)(c1ccccc1)c1ccccc1O (stereo not drawn)	87	x	x
CN(C)c1cc(Cl)c2nonc2c1N	94	x	x
CC(=O)c1ccc(N2CCN(C(=O)CCN3C(=S)NC(C)(C)CC3C)CC2)cc1 (stereo not drawn)	-139*	7	16
CC1CCCC(NC(=O)COC(=O)c2ccc([N+](=O)[O-])s2)C1C (stereo not drawn)	41	x	x
CSCCC(NC(=O)c1ccco1)C(=O)N1CCCC(C(F)(F)F)C1 (stereo not drawn)	-394*	-7	27
CC(C)c1nccn1S(=O)(=O)c1cc(Cl)ccc1Cl	-41*	-1	7
CCCN(CC(=O)Nc1ccccc1C)C(=O)COc1ccc2c(c1)CCC2	60	x	x
CCC(C)N(C(=O)COC(=O)c1cc([N+](=O)[O-])ccc1N1CCOCC1)C1CCS(=O)(=O)C1 (stereo not drawn)	78	x	x
O=[N+]([O-])c1c(Nc2ccccn2)cc(Cl)c2nonc12	91	x	x
CCCCCCCCCCCCCCCC[N+](C)(C)CCN(Cc1ccc(OC)cc1)c1ncccn1	98	x	x
CCOC(=O)C1CCCN(C(=O)c2cccc(S(=O)(=O)N(C)c3c(C)n(C)n(-c4ccccc4)c3=O)c2)C1 (stereo not drawn)	49	x	x
COc1ccc(N2CCN(Cc3nc4ccccc4n3C)CC2)cc1	-108*	0	-1
C=C(C)C(=O)Nc1cccc(C2=NOC3(C2)C[C@@H](C(N)=O)N(C(=O)/C=C/CC)C3)c1 (stereo partly drawn)	-205*	-3	-114*	Apaf1 act interf=>100
COc1cccc(OCC(O)CN2CCN(c3ccccc3)CC2)c1 (stereo not drawn)	5	x	x
COc1ccc(CN2CCN(C(c3ccc(F)cc3)c3ccc(F)cc3)CC2)c(OC)c1OC	48	x	x
CN(C)CCCN(C(=O)CCc1ccccc1)c1nc2ccc(Cl)cc2s1	44	x	x
CCCCCCc1cc2cc(-c3nnc(-c4ccccc4O)o3)c(=O)oc2cc1O	-140*	10	-43*	Apaf1 act interf=>100
Fc1ccc(NC(=S)Nc2cccc3cnccc23)cc1	95	x	x
SMILES	Apaf-1 act	Rh110 act interf	Apaf-1 act conf	others
CC(C)C[C@@H](C(=O)NC1CCN(Cc2ccccc2)CC1)N1C(=O)N2CCc3c([nH]c4ccccc34)[C@@]2(C)C1=O	45	x	x
Oc1ccc(C=Nc2cccc3ncccc23)c(O)c1	87	x	x
Cc1c(CCOC(=O)CC23CC4CC(CC(C4)C2)C3)sc[n+]1CC(=O)c1ccc(Br)cc1	49	x	x
COc1ccc(C(=O)c2nccc3cc(OC)c(OC)cc23)cc1OC	84	x	x
COc1ccc(-c2cc3c(nn2)-c2ccccc2C3=O)cc1	77	x	x
COc1ccc(C(C)(C)C)cc1NC(=O)CNc1cccc2ccccc12	44	x	x
Cc1ccc(NC(=O)C(C)N2C(=O)C3C4CC(C(Br)C4Br)C3C2=O)cc1 (stereo not drawn)	-419*	0	4
COc1ccc2c(c1)OC/C(=C/c1cccs1)C2=O	-94*	5	12
O=C1C(=O)N(CCN2CCOCC2)C(c2ccc([N+](=O)[O-])cc2)/C1=C(/O)c1ccc2c(c1)OCO2 (stereo not drawn)	-319*	-7	12
Cc1ccc(-c2ccc(/C=N\NC(=O)C3C(=O)NCC3c3ccccc3)o2)cc1Cl (stereo not drawn)	43	x	x
CCN(CC)CCOC(=O)c1ccc(N/C=C(/C#N)c2nc(-c3ccc4c(c3)OCO4)cs2)cc1	60	x	x
Cc1ccccc1NC1=C/C(=N\S(=O)(=O)c2cccs2)c2ccccc2C1=O	97	x	x
Cc1cc(C)cc(Oc2coc3cc(OC(=O)c4cccs4)ccc3c2=O)c1	-560*	10	12
COc1ccc(OCc2cc(C(=O)N3CCC(OC)CC3)no2)c2ccccc12	49	x	x
CNC[C@@H]1Oc2ccc(NC(=O)Nc3cccc4ccccc34)cc2C(=O)N([C@@H](C)CO)C[C@@H]1C	57	x	x
COC1=C(N)C(=O)c2nc(-c3nc(C(=O)O)c(C)c(-c4ccc(OC)c(OC)c4O)c3N)ccc2C1=O	84	x	x
CC(/C=N/NC(=O)Cc1cc(=O)[nH][nH]1)=C\c1ccccc1	60	x	x
CCOC(=O)c1c(C)oc2c1C(=O)c1ccccc1C2=O	69	x	x
Cc1cccc2cc(C(c3nnnn3CC3CCCO3)N3CCc4ccccc4C3)c(=O)[nH]c12 (stereo not drawn)	79	x	x
CC[C@H](C)Cc1cn([C@@H](CCCCN)C(=O)NCCCCCCCCCCC(=O)N2CCNCC2)nn1	46	x	x
C=C(C)C(=O)Nc1cccc(C2=NOC3(C2)C[C@H](C(N)=O)N(C(=O)/C=C/C)C3)c1 (stereo partly drawn)	-280*	9	-126*	Apaf1 act interf=>100
CC(Sc1ccc2ccccc2n1)C(=O)O (stereo not drawn)	6	x	x
CCCC[n+]1ccn(C2=C([O-])c3ccccc3C(=O)/C2=N\S(=O)(=O)c2ccc(Cl)cc2)c1	52	x	x
COc1ccc(CC(=O)N(C)CC(=O)Nc2ccccc2C(F)(F)F)cc1S(=O)(=O)N1CCOCC1	46	x	x
Cc1[nH]n(-c2ccccc2)c(=O)c1/C=N/N(C)c1ccccc1	80	x	x
SMILES	Apaf-1 act	Rh110 act interf	Apaf-1 act conf	others
S=C(Nc1cccnc1)Nc1cccc2cnccc12	86	x	x
CCC[C@@H](CN1CCC[C@H]1CN1C(N)=NC[C@H]1C(C)C)N1C[C@@H](Cc2ccccc2)N(CCCC2CCCC2)C1=N	46	x	x
Cc1ccc(NC(=O)c2ccc(CN3CCc4ccccc4C3)cc2)cc1	48	x	x
O=C(c1ccccc1)c1ccc2c(c1)OCCOCCOCCOCCO2	-208*	1	1
CCCCCCCc1ccc(C2NC(=S)NC3=C2C(=O)c2ccccc23)cc1 (stereo not drawn)	44	x	x
O=C(/C=C/c1ccc(O)cc1)c1ccc(NC2=C(N3CCCCC3)C(=O)c3ccccc3C2=O)cc1	76	x	x
CN1CCN(c2ccc(NC(=O)c3ccc(-c4ccc(Cl)cc4)o3)cc2)CC1	65	x	x
CCS(=O)(=O)c1nc(S(=O)(=O)c2ccc(Cl)cc2)c(N2CCc3ccccc3C2)s1	-406*	-2	11
COc1ccc(C2=C(CN(C)C)C(c3ccccc3)c3ccccc3O2)cc1 (stereo not drawn)	12	x	x
Cc1cc([N+](=O)[O-])c(C)cc1-c1ccc(/C=N/NC(=O)c2cccnc2)o1	55	x	x
Cc1c(C(=O)Nc2ccc(S(=O)(=O)N(C)C3CCN(C)CC3)cc2)oc2ccccc12	53	x	x
